Measurements collected from several papers.
Lines come from different studies, so protocols differ.
Target: NUAK family SNF1-like kinase 1 (NUAK1, Homo sapiens, UniProt O60285)
Concentration: 1 µM
One construct used (O60285 1-661): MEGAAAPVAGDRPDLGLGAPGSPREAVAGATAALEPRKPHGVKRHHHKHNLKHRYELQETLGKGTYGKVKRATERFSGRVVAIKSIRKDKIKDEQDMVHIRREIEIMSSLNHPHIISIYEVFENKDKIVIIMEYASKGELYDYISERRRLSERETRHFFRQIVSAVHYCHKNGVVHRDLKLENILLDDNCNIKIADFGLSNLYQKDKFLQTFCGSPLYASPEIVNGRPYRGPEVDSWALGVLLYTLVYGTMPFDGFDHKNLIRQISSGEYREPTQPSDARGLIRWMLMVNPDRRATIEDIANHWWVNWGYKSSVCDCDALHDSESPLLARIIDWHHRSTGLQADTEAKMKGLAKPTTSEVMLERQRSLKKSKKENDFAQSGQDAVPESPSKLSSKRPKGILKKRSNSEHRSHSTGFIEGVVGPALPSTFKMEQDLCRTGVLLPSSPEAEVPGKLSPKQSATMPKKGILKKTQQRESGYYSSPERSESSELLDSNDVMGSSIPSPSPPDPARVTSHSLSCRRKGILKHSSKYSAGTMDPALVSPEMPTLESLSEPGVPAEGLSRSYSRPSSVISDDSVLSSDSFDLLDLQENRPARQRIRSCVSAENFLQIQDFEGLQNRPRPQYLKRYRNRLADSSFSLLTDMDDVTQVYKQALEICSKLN

| Structure (SMILES) | assay | remaining binding [%] |
| --- | --- | --- |
| CN(C)c1nccc(-c2cnn3ncccc23)n1 | binding | 97 |
| CNC(=O)[C@@H]1CC[C@@H](n2c(-c3ccc4cnccc4c3)nc3ccc(C(=O)NCc4cccc(C(N)=O)c4)cc32)C1 | binding, competition with immobilised ligand | 84 |
| NS(=O)(=O)c1cc(NC(=O)Cc2ccccc2)ccc1Oc1cccc(Cl)c1 | cell-free assay, competition with immobilised ligand | 100 |
| N[C@H]1CCN(c2nccc(-c3cnn4ncccc34)n2)C1 | binding | 63 |
| CCN1CCN(Cc2ccc(C(=O)Nc3ccc(C)c(Oc4ccc5c(c4)CC(=O)N5)c3)cc2C(F)(F)F)CC1 | binding, competition with immobilised ligand | 100 |
| O=C(c1ccc(Nc2nccc(-c3cc4ccccc4s3)n2)cc1)N1CCC(N2CCCC2)CC1 | binding, competition with immobilised ligand | 22 |
| CC(=O)N1CCC(c2ccc(C(=O)NC3=NCCN3)cc2C(F)(F)F)CC1 | cell-free assay, competition with immobilised ligand | 98 |
| O=C(NCCCN1CCOCC1)c1ccc(Nc2ncc(Cl)c(-c3ccc(Cl)s3)n2)cc1 | binding, competition with immobilised ligand | 0.9 |
| Nc1ncc2c(n1)-c1c([nH]c3ccc(C#CC4CC4)cc13)CCCC2 | binding, competition with immobilised ligand | 100 |
| CNCc1ccccc1-c1csc([C@H](C)Nc2nc(C)nc3cc(OC)c(OC)cc23)c1 | cell-free assay, competition with immobilised ligand | 90 |
| COc1cnc(Nc2cccc(S(N)(=O)=O)c2)nc1N1CCN(c2ccccc2)CC1 | binding, competition with immobilised ligand | 82 |
| COc1ccnn2ncc(-c3ccnc(N(C)C)n3)c12 | binding | 82 |
| O=C(c1ccc(Nc2ncc(Cl)c(-c3ccc(Cl)s3)n2)cc1)N1CCC(N2CCCC2)CC1 | binding, competition with immobilised ligand | 0.65 |
| C[C@H]1CCN(c2nccc(-c3cnn4ncccc34)n2)C1 | binding | 90 |
| O=C(NC[C@@H]1[C@H]2CN(C(=O)OCc3cc(C(F)(F)F)cc(C(F)(F)F)c3)C[C@@H]12)c1ccc2[nH]nnc2c1 | cell-free assay, competition with immobilised ligand | 87 |
| CN(CCCC(F)(F)F)c1nccc(-c2cnn3ncccc23)n1 | binding | 100 |
| O=C(Nc1c[nH]nc1C(=O)NC1CCNCC1)c1cc(F)cc(F)c1 | binding, competition with immobilised ligand | 76 |
| CN(C)C(=O)Cn1cc(-c2nc([C@@](C)(c3ccc(-c4cnc(N)nc4)cc3)C3CC3)no2)cn1 | cell-free assay, competition with immobilised ligand | 100 |
